According to ChEMBL document CHEMBL1148483, “Potent nonclassical nucleoside antiviral drugs based on the N,N-diarylformamidine concept” (J Med Chem, 2004):
Where “and” joins values, the source holds several entries; their conditions need not be identical. Equal values may be shown once.

Assays:
MT4 [1] = assay: Concentration required to cause death of MT-4 cells was determined in vitro; format: functional; details: Homo sapiens
Outline: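 Uninfected (mock-infected) MT-4 cells grown in RPMI 1640 + 10% heat-inactivated FCS, 2 mM L-glutamine, gentamicin; viability measured at day 5 at 37 °C, 5% CO2; CC50 = concentration causing 50% death of uninfected cells.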

MT4 [2] = assay: Effective concentration to inhibit HIV-1 IIIB cytopathicity in MT-4 cells was determined in vitro; format: functional, cell-based; details: Homo sapiens
Outline: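 HIV-1 IIIB-infected MT-4 cells (RPMI 1640, 10% FCS); inhibition of virus-induced cytopathicity read 5 days post-infection; EC50 = concentration inhibiting cytopathicity by 50%.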

[3] = Half life is the time required for hydrolysis of compound to 3TC in HBV medium at 37 degree celsius; format: ADME
Outline: (§1)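 Compound in DMSO diluted 1:100 into medium, final concentration around 5×10^-4 M, and held at 37 °C. Media: PBS (0.01 M, pH 7.4), HepG2.2.15 culture medium, or MT-4 medium (RPMI 1640 + 10% FCS). Samples taken over time and quenched in ice-cold methanol. Conversion to 3TC followed by HPLC at 317 nm. t1/2 is the time to 50% hydrolysis.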

PBMC [4] = assay: Effective concentration to inhibit HIV-1 LAI cytopathicity in PBMC cells was determined in vitro; format: functional, cell-based; details: Homo sapiens
Outline: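 PHA-P/rhIL-2-activated PBMCs (100 000/well) pretreated 30 min with compound, then infected with 75 TCID50 HIV-1/LAI; supernatant RT activity measured at day 7; triplicates, mean ± SD; EC50 from percent of untreated controls, 50% inhibition of replication.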

[5] = Partition coefficient (logP); format: physicochemical; details: octanol/water
[6] = Half life is the time required for hydrolysis of compound to 3TC in HIV medium at 37 degree celsius; format: ADME; outline: as §1
[7] = Half life is the time required for hydrolysis of compound to 3TC in MT-4 lysate medium at 37 degree celsius; format: ADME; details: human, MT-4 cell lysate
Outline: (§2)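 Cell lysates prepared from PBS-washed HepG2.2.15 or MT-4 cells, about 10×10^6 cells/mL, in Tris-HCl 50 mM, NaCl 150 mM, EDTA 0.1 mM, 0.5% NP40 and protease inhibitors. Lysis 10 min on ice, then centrifuged; supernatant used. Compound added from DMSO to a final concentration around 5×10^-4 M, 37 °C. Timed samples quenched in cold methanol, HPLC at 317 nm. t1/2 is the time to 50% conversion to 3TC.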

HepG2 = assay: Effective concentration to inhibit hepatitis B virus DNA formation in HepG2.2.15 cells was determined in vitro; details: Homo sapiens
PBMC [8] = assay: Concentration required to cause death of PBMC cells was determined in vitro; format: functional; details: Homo sapiens
Outline: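 Healthy-donor PBMCs activated 3 days with PHA-P (1 μg/mL) and rhIL-2 (5 IU/mL), 100 000 cells/well in RPMI 1640/10% FCS + 20 IU/mL rhIL-2; drug-induced cytotoxicity judged by microscopic observation; CC50 = concentration causing 50% death of uninfected cells.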

[9] = Half life is the time required for hydrolysis of compound to 3TC in HepG 2.2.15 lysate medium at 37 degree celsius; format: ADME, HepG2 2.2.15; details: human, HepG 2.2.15 cell lysate; outline: as §2
[10] = Half life is the time required for hydrolysis of compound to 3TC in PBS medium at 37 degree celsius; format: ADME; outline: as §1
MT4 [11] = assay: Selectivity index is the ratio of CC50 to EC50 values; format: functional
Outline: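 Selectivity index = CC50/EC50 for uninfected versus HIV-1-infected MT-4 cells or PBMCs.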

SMILES | CC50 (MT4 [1]) [nM] | EC50 (MT4 [2]) [nM] | half-life [3] [h] | EC50 (PBMC [4]) [nM] | logP [5] | half-life [6] [h] | half-life [7] [h] | EC50 (HepG2) [nM] | CC50 (PBMC [8]) [nM] | half-life [9] [h] | half-life [10] [h] | SI (MT4 [11])
O=c1nc(/N=C/N2CCOCC2)ccn1C1CSC(CO)O1 (stereo not drawn) | > 265000 | 400 | 1 | 6.2 | 0.62 | 1.5 | 3.5 | 50 | > 10000 | 2.5 | 2.5 | 
CN(C)/C=N/c1ccn(C2CSC(CO)O2)c(=O)n1 (stereo not drawn) | > 440000 | 570 | 2 | 23.7 | 1.02 | 2.5 | 4.5 | 10 | > 10000 | 3 | 3.5 | >772 and >422
Nc1ccn([C@@H]2CS[C@H](CO)O2)c(=O)n1 [LAMIVUDINE] | > 44000 | 500 |  | 11.6 | 0.06 |  |  | 200 | > 10000 |  |  | 
Nc1ccn([C@H]2CC[C@@H](CO)O2)c(=O)n1 [ZALCITABINE] | 141000 | 1040 |  |  | -0.58 |  |  |  |  |  |  | 135
